Drawing on ChEMBL document CHEMBL3112517, “Identification of dihydrostilbenes in Pholidota chinensis as a new scaffold for GABAA receptor modulators” (Bioorg Med Chem, 2014), this text covers Activity, Imax and EC50 for 23 molecules.

The source made the active and inactive calls. The calls are words filed in the database; no cut-off is given here.

As usually defined, the EC50 is the concentration needed to bring the measured effect to its halfway point.

Common to all, as to type: cell-based
The species named for assay [1] is Rattus norvegicus. Put plainly: Allosteric modulation of rat GABAA alpha1beta2gamma2S receptor expressed in Xenopus laevis oocytes assessed as potentiation of GABA-induced chloride ion current at holding potential -70 mV at 100 uM by two-microelectrode voltage clamp assay relative to GABA-treated control. The gist of the method: (§1)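 Stage V–VI Xenopus laevis oocytes were injected with 50 nL of rat α1, β2 and γ2S cRNA mixed 1:1:10 (about 300–3000 pg/nL per subunit), stored at 18 °C in ND96, and recorded on days 1–5. Two-electrode clamp was at −70 mV in pH 7.4 HEPES bath. Compound was applied by fast perfusion with GABA EC3–10, in 1% DMSO final. Enhancement = I(GABA+Comp)/IGABA − 1.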

For assay [2], the species on record is Rattus norvegicus. Put plainly: Modulation of rat GABAA alpha1beta2gamma2S receptor expressed in Xenopus laevis oocytes assessed as potentiation of EC5 to 10 GABA-induced chloride ion current at holding potential -70 mV at 1 uM by two-microelectrode voltage clamp assay relative to GABA-treated control. The gist of the method: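 Stage V–VI oocytes injected with rat α1, β2 and γ2S cRNAs (1:1:10), kept at 18 °C in ND96 and recorded 1–5 days later at −70 mV. Bath: 90 mM NaCl, 1 mM KCl, 1 mM MgCl2, 1 mM CaCl2, 5 mM HEPES, pH 7.4. Compound from 100 mM DMSO stock co-applied with GABA EC3–10 by fast perfusion, final DMSO 1%. Enhancement = I(GABA+comp)/IGABA − 1.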

The species named for assay [3] is Rattus norvegicus. Put plainly: Allosteric modulation of rat GABAA alpha1beta2gamma2S receptor expressed in Xenopus laevis oocytes assessed as potentiation of EC3 to 10 GABA-induced chloride ion current at holding potential -70 mV at 500 uM by two-microelectrode voltage clamp assay relative to GABA-treated control. An outline of the steps: as §1
Assay [4] is filed under the species Rattus norvegicus. In words: Agonist activity rat GABAA alpha1beta2gamma2S receptor expressed in Xenopus laevis oocytes assessed as potentiation of GABA-induced chloride ion current at holding potential -70 mV at <100 uM compound treated prior to GABA challenge by two-microelectrode voltage clamp assay.
Assay [5] is filed under the species Rattus norvegicus. In words: (§2) Allosteric modulation of rat GABAA alpha1beta2gamma2S receptor expressed in Xenopus laevis oocytes assessed as potentiation of EC3 to 10 GABA-induced chloride ion current at holding potential -70 mV by two-microelectrode voltage clamp assay. An outline of the steps:
as §1

A short description of assay [6]: as §2. An outline of the steps: as §1
Assay [7] is filed under the species Rattus norvegicus. Put plainly: Allosteric modulation of rat GABAA alpha1beta2gamma2S receptor expressed in Xenopus laevis oocytes assessed as potentiation of EC3 to 10 GABA-induced chloride ion current at holding potential -70 mV at 1 to 300 uM by two-microelectrode voltage clamp assay relative to GABA-treated control. An outline of the steps:
as §1

Turning to `Br[C@H](c1ccccc1)[C@@H](Br)c1ccccc1`, the Activity in assay [1] was -12.9%. Turning to `CN1C(=O)CN=C(c2ccccc2)c2cc(Cl)ccc21`, the Activity in assay [2] is 231%. As for `COc1ccc(/C=C/c2ccccc2F)cc1`, the Activity in assay [1] was -22.9%. `COc1ccc(CCc2ccc(OC)cc2)cc1`: in assay [1], the Activity is -20.9%.

Regarding `Oc1ccc(CCc2cc(O)cc(O)c2)cc1`, the Activity in assay [1] stood at 162%. The same measure, in the same setting: the result for `COc1ccc(/C=C/c2ccc(OC)cc2)cc1` reads -24.8%; that for `C(=C\c1ccccc1)/c1ccccc1`, -11.3%. With `COc1cc(O)cc(/C=C\c2cccc(O)c2)c1`, the Imax in assay [3] worked out at 787%. Besides, in assay [4], the outcome was inactive. Further, the Activity in assay [1] is 192%; in assay [5], “Dose-dependent effect”. In addition, the EC50 in assay [6] was 176 µM.

On to `c1ccc(CC(c2ccccc2)c2ccccc2)cc1`, for which the Activity in assay [1] worked out at 51.6%. Take `Oc1cc(O)cc(CCc2ccc(O)c(O)c2)c1`: in assay [1], the Activity stood at 86.3%.

In the case of `COc1cc(CCc2ccc(OC)c(OC)c2)cc(OC)c1`, in assay [4], the result was inactive. Besides, the Activity is 544% in assay [1] and “Dose-dependent effect” in assay [5]. In addition, the EC50 in assay [6] was 20.2 µM. Besides, in assay [7], the Imax was 871%. As to `CC(=O)Oc1ccc(CCc2cc(OC(C)=O)cc(OC(C)=O)c2)cc1`, the Activity in assay [1] was found to be 228%.

`Oc1cc(O)cc(/C=C/c2ccc(O)c(O)c2)c1`: the Activity in assay [1] was -35.4%. Same read-out and setting: with `Oc1cc(O)cc(/C=C/c2ccc(O)cc2O)c1` the figure was -19.7%. Turning to `COc1cc(/C=C/c2ccc(O)cc2)cc(OC)c1`, the Activity in assay [1] came out at 212%. `C(=C(c1ccccc1)c1ccccc1)c1ccccc1`: the Activity in assay [1] is -7.3%. On the same count and under the same terms, the result for `COc1cc(/C=C/c2ccc(OC)c(OC)c2)cc(OC)c1` reads 101%.

For `Oc1cc(O)cc(CCc2ccc(O)cc2O)c1`, the Activity in assay [1] is 44.1%. Turning to `C(=C/c1ccccc1)/c1ccccc1`, in assay [1], the Activity amounted to 12.6%. Consider `COc1ccc(CCc2ccccc2F)cc1`, for which the Activity in assay [1] was -16.8%. The same measure, in the same setting: the result for `Oc1ccc(/C=C/c2cc(O)cc(O)c2)cc1` reads 122%; that for `CC(=O)Oc1ccc(/C=C/c2cc(OC(C)=O)cc(OC(C)=O)c2)cc1`, 123%; that for `c1ccc(CCc2ccccc2)cc1`, 8.3%.
